Results published in ChEMBL document CHEMBL1129435, “Acyclic nucleotide analogs derived from 8-azapurines: synthesis and antiviral activity” (J Med Chem, 1996).
≈ marks a conversion by molar mass, not a printed value.

Key:
[1] = test system: Human alphaherpesvirus 3; assay: Antiviral activity in TK+ varicella zoster virus (VZV) 07/1 strain in HEL cell culture; type: functional, organism-based; details: Human alphaherpesvirus 3, HEL
[2] = test system: Cytomegalovirus; assay: Antiviral activity against cytomegalovirus (CMV) Davis strain in HEL cell culture; type: functional, organism-based; details: Human betaherpesvirus 5, HEL
Method in brief: (§1)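 Confluent cell monolayers in microtiter trays were inoculated with 100 CCID50 of virus. After 1 h adsorption the residual virus was removed. Cells were then incubated with serial compound concentrations (400, 200, 100, ... µg/mL). Cytopathicity was scored once it was complete in untreated infected controls. The value is the 50% inhibitory concentration, or the concentration reducing plaque formation by 50%, in µg/mL.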

[3] = test system: Human immunodeficiency virus 1; assay: Inhibition of human immunodeficiency virus-1 (HIV-1) induced cytopathicity in human MT-4 cells; type: functional, organism-based; details: Human immunodeficiency virus 1, MT4
Method in brief: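 MT-4 cells (~4 × 10⁵ cells/mL) were infected with HIV-1(IIIB) at 100 CCID50 per µL. Infected cells were seeded into wells containing compound dilutions and incubated 5 days at 37 °C. Viable cells were then counted by trypan blue exclusion in a blood cell counting chamber.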

[4] = test system: Human immunodeficiency virus 2; assay: Inhibition of human immunodeficiency virus-2 (HIV-2) induced cytopathicity in CEM cells; type: functional, organism-based; details: Human immunodeficiency virus 2, CCRF-CEM
[5] = test system: Human alphaherpesvirus 2; assay: Antiviral activity in herpes simple virus-2 (HSV-2) Lyons strain in E6SM cell culture; type: functional, organism-based; details: Human alphaherpesvirus 2, E6SM; method in brief: as §1
[6] = Antiviral activity against thymidine kinase deficient herpes simplex virus-1 HSV-1 TK- VMW-1837 strain in E6SM cell culture; type: functional, cell-based; details: Human alphaherpesvirus 1, E6SM; method in brief: as §1
[7] = test system: Vaccinia virus; assay: Antiviral activity against vaccinia virus (VV) in E6SM cell culture; type: functional, organism-based; details: Orthopoxvirus vaccinia
[8] = Antiviral activity against herpes simplex virus-1 KOS in E6SM cell culture; type: functional, cell-based; details: Human alphaherpesvirus 1, E6SM; method in brief: as §1
[9] = test system: Human alphaherpesvirus 1; assay: Antiviral activity against thymidine kinase deficient herpes simplex virus-1 HSV-1 TK- B2006 strain in E6SM cell culture; type: functional, organism-based; details: Human alphaherpesvirus 1, E6SM; method in brief: as §1
[10] = test system: Human betaherpesvirus 5; assay: Antiviral activity against cytomegalovirus (CMV) AD169 strain in HEL cell culture; type: functional, organism-based; details: Human betaherpesvirus 5, HEL; method in brief: as §1
[11] = test system: Human immunodeficiency virus 1; assay: Inhibition of human immunodeficiency virus-1 (HIV-1) induced cytopathicity in CEM cells; type: functional, organism-based; details: Human immunodeficiency virus 1, CCRF-CEM
Method in brief: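 CEM cells (~3 × 10⁵ cells/mL) were infected with HIV-1(IIIB) at 100 CCID50 per µL. Infected cells were plated with compound dilutions and incubated 4 days at 37 °C. Giant cell formation was then examined microscopically.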

[12] = test system: Human alphaherpesvirus 3; assay: Antiviral activity in TK+ varicella zoster virus (VZV) YS strain in HEL cell culture; type: functional, organism-based; details: Human alphaherpesvirus 3, HEL
[13] = test system: Moloney murine sarcoma virus; assay: Compound was tested for anti-retroviral activity against moloney murine sarcoma virus (MSV) in murine C3H/3T3 embryo fibroblast cell culture; type: functional, organism-based
Method in brief: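 C3H/3T3 fibroblasts were seeded at 5 × 10⁵ cells/mL. After 24 h they were infected with 80 focus-forming units of MSV for 90-120 min at 37 °C; the virus came from tumours induced by intramuscular inoculation of 3-day-old NMRI mice. The medium was then replaced with fresh medium containing various compound concentrations. Transformation was scored microscopically after 6 days.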

[14] = test system: Human alphaherpesvirus 3; assay: Antiviral activity in TK+ varicella zoster virus (VZV) OKA strain in HEL cell culture; type: functional, organism-based; details: Human alphaherpesvirus 3, HEL

Structure (SMILES)	IC50 [1] [µg/mL]	IC50 [2] [µg/mL]	IC50 [3] [µg/mL]	IC50 [4] [µg/mL]	IC50 [5] [µg/mL]	IC50 [6] [µg/mL]	IC50 [7] [µg/mL]	IC50 [8] [µg/mL]	IC50 [9] [µg/mL]	IC50 [10] [µg/mL]	IC50 [11] [µg/mL]	IC50 [12] [µg/mL]	IC50 [13] [µg/mL]	IC50 [14] [µg/mL]
C[C@H](Cn1nnc2c(N)nc(N)nc21)OCP(=O)(O)O	> 50	> 50	44.4 (≈ 146 µM)	40 (≈ 132 µM)	300 (≈ 989 µM)	300 (≈ 989 µM)	> 400	300 (≈ 989 µM)	300 (≈ 989 µM)	> 50	30 (≈ 98.9 µM)	> 50	1.58 (≈ 5.21 µM)	> 50
Nc1nc(N)c2nnn(CCOCP(=O)(O)O)c2n1	> 40	> 40	45.8 (≈ 158 µM)	–	150 (≈ 519 µM)	150 (≈ 519 µM)	> 400	70 (≈ 242 µM)	150 (≈ 519 µM)	> 40	–	> 40	0.75 (≈ 2.59 µM)	> 40
CC(C)OP(=O)(CO[C@H](CO)Cn1nc2ncnc(N)c2n1)OC(C)C	–	> 50	–	–	> 400	> 400	> 400	> 400	> 400	> 50	–	> 50	–	> 50
C[C@H](Cn1nc2nc(N)nc(N)c2n1)OCP(=O)(O)O	> 50	> 50	> 100	> 100	> 200	> 200	> 100	> 100	200 (≈ 660 µM)	> 50	> 100	> 50	28.4 (≈ 93.7 µM)	> 50
Nc1nc(N)c2nnn(C[C@@H](CF)OCP(=O)(O)O)c2n1	> 50	> 50	–	50 (≈ 156 µM)	–	> 400	> 400	> 400	> 400	> 50	50 (≈ 156 µM)	> 50	14.9 (≈ 46.4 µM)	> 50
Nc1ncnc2nn(CCOCP(=O)(O)O)nc12	> 100	> 100	> 100	–	> 400	> 400	> 400	> 400	> 400	> 100	–	> 100	> 100	> 100
Cc1cn([C@H]2C[C@H](N=[N+]=[N-])[C@@H](CO)O2)c(=O)[nH]c1=O [ZIDOVUDINE]	–	–	–	0.008 (≈ 0.0299 µM)	–	–	–	–	–	–	0.005 (≈ 0.0187 µM)	–	0.02 (≈ 0.0748 µM)	–
C[C@H](Cn1nc2nc(N)nc(O)c2n1)OCP(=O)(O)O	–	> 50	20 (≈ 65.7 µM)	20 (≈ 65.7 µM)	> 400	> 400	> 400	> 100	> 400	> 50	20 (≈ 65.7 µM)	> 20	> 40	> 20
Nc1ncnc2c1nnn2C[C@@H](CF)OCP(=O)(O)O	> 40	> 40	–	> 100	> 400	> 400	> 400	> 400	> 400	> 40	> 100	> 40	> 200	> 40
Nc1nc(N)c2nn(C[C@@H](CF)OCP(=O)(O)O)nc2n1	> 50	> 50	–	> 100	–	> 400	> 400	> 400	> 400	> 50	> 100	> 50	> 200	> 50
Nc1ncnc2c1nnn2C[C@H](O)CO	> 40	–	–	> 100	–	–	–	> 200	–	> 100	> 100	> 40	> 100	> 40
C[C@@H](Cn1nnc2c(O)nc(N)nc21)OCP(=O)(O)O	> 40	> 40	52.7 (≈ 173 µM)	85 (≈ 279 µM)	300 (≈ 986 µM)	300 (≈ 986 µM)	300 (≈ 986 µM)	300 (≈ 986 µM)	> 400	> 40	40 (≈ 131 µM)	4 (≈ 13.1 µM)	27 (≈ 88.8 µM)	10 (≈ 32.9 µM)
Nc1nc(N)c2nnn(C[C@@H](CO)OCP(=O)(O)O)c2n1	6 (≈ 18.8 µM)	100 (≈ 313 µM)	> 100	> 100	40 (≈ 125 µM)	40 (≈ 125 µM)	20 (≈ 62.7 µM)	20 (≈ 62.7 µM)	20 (≈ 62.7 µM)	100 (≈ 313 µM)	> 100	6 (≈ 18.8 µM)	1 (≈ 3.13 µM)	9 (≈ 28.2 µM)
Nc1ncnc2nn(C[C@@H](CO)OCP(=O)(O)O)nc12	> 100	> 200	> 100	–	> 400	> 400	> 400	> 400	150 (≈ 493 µM)	> 200	–	> 100	> 100	> 100
Nc1nc(O)c2nnn(CCOCP(=O)(O)O)c2n1	0.1 (≈ 0.345 µM)	2.3 (≈ 7.93 µM)	2 (≈ 6.89 µM)	2 (≈ 6.89 µM)	2 (≈ 6.89 µM)	2 (≈ 6.89 µM)	0.7 (≈ 2.41 µM)	2 (≈ 6.89 µM)	7 (≈ 24.1 µM)	2.3 (≈ 7.93 µM)	2 (≈ 6.89 µM)	0.04 (≈ 0.138 µM)	0.32 (≈ 1.1 µM)	0.4 (≈ 1.38 µM)
Nc1nc2c(ncn2COCCO)c(=O)[nH]1 [ACYCLOVIR]	–	–	–	–	–	–	–	0.015 (≈ 0.0666 µM)	–	13 (≈ 57.7 µM)	–	–	–	–
Nc1ncnc2c1nnn2CCOCP(=O)(O)O	> 100	> 100	> 100	–	> 200	> 200	> 400	> 200	> 200	> 100	–	> 100	12.1 (≈ 44.1 µM)	> 100
Nc1ncnc2nn(C[C@@H](CF)OCP(=O)(O)O)nc12	> 10	> 400	15 (≈ 49 µM)	–	–	–	> 40	> 40	> 40	> 400	–	> 10	13.1 (≈ 42.8 µM)	> 10
Nc1nc(O)c2nn(CCOCP(=O)(O)O)nc2n1	> 40	> 40	> 100	> 100	> 300	> 300	150 (≈ 517 µM)	> 400	> 400	> 100	> 100	40 (≈ 138 µM)	> 40	40 (≈ 138 µM)
Nc1ncnc2nn(C[C@H](O)CO)nc12	–	–	–	> 100	–	–	–	> 200	–	> 100	> 100	–	> 100	> 40
C[C@H](Cn1nnc2c(N)ncnc21)OCP(=O)(O)O	5 (≈ 17.3 µM)	> 40	5.2 (≈ 18 µM)	10 (≈ 34.7 µM)	100 (≈ 347 µM)	100 (≈ 347 µM)	> 400	70 (≈ 243 µM)	70 (≈ 243 µM)	> 40	7 (≈ 24.3 µM)	8 (≈ 27.8 µM)	0.85 (≈ 2.95 µM)	8 (≈ 27.8 µM)
C[C@H](Cn1nc2ncnc(N)c2n1)OCP(=O)(O)O	5 (≈ 17.3 µM)	> 40	> 100	> 100	100 (≈ 347 µM)	100 (≈ 347 µM)	> 400	150 (≈ 520 µM)	150 (≈ 520 µM)	> 40	> 100	5 (≈ 17.3 µM)	2.9 (≈ 10.1 µM)	10 (≈ 34.7 µM)
Nc1nc(N)c2nnn(C[C@H](O)CO)c2n1	> 50	–	–	> 100	–	–	–	> 100	–	> 50	> 100	> 50	> 40	> 50
C[C@H](Cn1nnc2c(O)nc(N)nc21)OCP(=O)(O)O	20 (≈ 65.7 µM)	35 (≈ 115 µM)	2.42 (≈ 7.96 µM)	2 (≈ 6.57 µM)	20 (≈ 65.7 µM)	20 (≈ 65.7 µM)	> 100	20 (≈ 65.7 µM)	> 100	50 (≈ 164 µM)	2 (≈ 6.57 µM)	28 (≈ 92 µM)	0.43 (≈ 1.41 µM)	40 (≈ 131 µM)
